From PubChem BioAssay
RGS4 inh: human RGS4 inhibition; B-score at 10 µM; actives 0.45% (n = 310,000); HEK293 M3R/RGS4 inducible, Fluo-4 calcium flux; hits give high values; triggered by carbachol at its EC20; AID 463165;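 active = B-score, a plate-corrected calcium signal, over three deviations above library mean, with baseline fluorescence within five deviations of library mean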;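 note: RGS4 expression induced by doxycycline in cells with stable M3 receptor; B-score is computed from the integrated fluorescence ratio over baseline after carbachol; higher B-score means a larger calcium signal and so more RGS4 inhibition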
Target sequence (P49798 whole entry, looked up): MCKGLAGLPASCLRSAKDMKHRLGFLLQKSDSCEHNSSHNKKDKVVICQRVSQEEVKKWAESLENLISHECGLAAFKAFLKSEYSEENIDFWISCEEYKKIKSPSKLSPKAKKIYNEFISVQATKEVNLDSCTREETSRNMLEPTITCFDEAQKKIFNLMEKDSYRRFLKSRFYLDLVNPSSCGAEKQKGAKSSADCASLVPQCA
RGS4 pot: RGS4 potentiation or activation; HEK293 M3R/inducible RGS4, carbachol calcium flux Fluo4; hits give low values; B-score at 10 µM; actives 0.92% (n = 310,000); AID 463111;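 active = B-score of the integrated calcium signal more than 4 SD below the library mean, with starting fluorescence not abnormally high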;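 note: negative B-score means reduced calcium response which marks RGS4 activation or potentiation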
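System: HEK293 FlpIn-TREx cells, stable M3R, doxycycline-inducible RGS4. Timing: overnight RGS4 induction, 30 min dye load 37 °C, 20 min compound RT. Also added: carbachol, ECmax concentration. Measured by: Fluo4 fluorescence kinetic imaging of calcium. Evaluation: integrated calcium ratio converted to B score.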
MrgX1 ag: human MrgX1 receptor agonism, primary screen. Q96LB2. MrgX1-HEK293 cells, Fluo-4 calcium fluorescence, agonist mode; hits give high values. B-score at 10 µM. actives 0.44% (n = 310,000). AID 588627;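 active = calcium response B-score plate-corrected fluorescence ratio at least 3 library SD, with starting fluorescence B-score inside 5 SD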
Target sequence (Q96LB2 whole entry, looked up): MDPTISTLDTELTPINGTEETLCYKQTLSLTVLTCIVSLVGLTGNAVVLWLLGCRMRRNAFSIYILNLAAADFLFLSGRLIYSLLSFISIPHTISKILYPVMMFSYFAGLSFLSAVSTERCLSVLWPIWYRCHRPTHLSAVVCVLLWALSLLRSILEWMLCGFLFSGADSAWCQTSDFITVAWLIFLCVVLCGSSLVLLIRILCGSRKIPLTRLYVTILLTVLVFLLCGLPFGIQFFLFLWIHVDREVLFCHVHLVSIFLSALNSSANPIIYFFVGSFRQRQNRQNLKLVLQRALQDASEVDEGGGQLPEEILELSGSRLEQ
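Assay system: MrgX1-expressing HEK293 cells / Amount: fifteen thousand cells per well / Doses: test compound in the initial addition of three / Timing: cells plated overnight, dye loaded 0.5 h 37 °C, 0.5 h room temperature / Technique: kinetic calcium dye fluorescence, Fluo-4 NW / Control set: positive and negative controls per plate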
MrgX1 PAM: human MrgX1 positive allosteric modulation, primary screen | MrgX1-HEK293, Fluo-4 calcium flux, FDSS; hits give high values | B-score at 10 µM | actives 0.63% (n = 310,000);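 active = plate-corrected calcium response at least 3 library SD above typical, normal starting fluorescence, not activating the receptor alone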;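 note: compound read alongside a low EC10 to EC30 dose of BAM8-22 agonist; peak minus trough fluorescence over baseline measured at the second addition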
MrgX1 antag: human MrgX1 receptor antagonism, primary screen | B-score at 10 µM | MRGX1-HEK293 calcium flux, Fluo-4, BAM8-22 antagonism; hits give low values | AID 588676 | actives 1.3% (n = 310,000) | Q96LB2;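 active = calcium-response B-score plate-corrected more than 3 library SD below zero, starting fluorescence within 5 deviations, no agonist response on first addition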;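 note: peak minus trough fluorescence over baseline after final BAM8-22 challenge near maximal dose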
A number is an active result; i = inactive; nt = not tested or not shown. A selection: hits, their analogues and other compounds. The true share with any hit is near 3.5%.

SMILES	RGS4 inh	RGS4 pot	MrgX1 ag	MrgX1 PAM	MrgX1 antag
Cc1cc(C(=O)NN=C2CCCCCC2)c(C)o1	i	i	i	i	i
C=CCN(C)CC/C=C1\c2ccccc2CSc2ccccc21	i	-11	i	i	i
CCN(CC)S(=O)(=O)c1ccc(N2CCN(S(=O)(=O)c3ccccc3C#N)CC2)nc1	nt	nt	i	i	-5
COc1cc(C=O)ccc1OCCSc1ccc(Cl)cc1	i	i	i	i	-5.4
S=C(NCCc1ccccc1)N/N=C/C1CCCCC1	i	i	i	9.1	i
Cc1ccc(C(=O)NC(=S)NNC(=O)c2ccc([N+](=O)[O-])cc2)cc1	i	i	40	i	i
Cc1cc(C)cc(N(C(=O)Cc2cccs2)C(C(=O)NC2CCCCC2)c2ccccn2)c1 (stereo unspecified)	i	i	i	i	i
c1ccc(COc2ccc(OCCCCN3CCCCC3)cc2)cc1	i	-10.3	i	i	i
COc1ccc(Cc2nc3ccc(C(=O)NC(C)Cc4ncccc4C)cc3o2)cc1OC (stereo unspecified)	i	-7	i	i	i
C/C(=N/NC(=O)c1ccccc1O)c1ccc(N2C(=O)C3CCCCC3C2=O)cc1 (stereo unspecified)	i	i	i	i	-8
COc1cc2nc(Nc3cccc(F)c3)nc(N)c2cc1OC	i	-7.05	i	i	i
COc1ccc(N2C(=O)CC(Sc3n[nH]c(-c4ccccc4)n3)C2=O)cc1 (stereo unspecified)	i	i	i	i	i
O=C(O)c1ccc(N2C(=O)/C(=C/c3ccc(-c4ccc([N+](=O)[O-])cc4)o3)C=C2c2ccccc2)cc1	i	-6.96	i	i	i
O=C(N/N=C/c1ccc(F)cc1)c1cccc(NC(=O)c2ccc(F)cc2)c1	i	-7.3	i	i	i
O=C(NC1CCCCC1)C(c1ccccn1)N(C(=O)Cc1cccs1)c1ccc(Cl)cc1 (stereo unspecified)	i	i	36.7	i	i
OCCNc1nc(Nc2cc(Cl)ccc2OC2CCCC2)nc(N2CCCC2)n1	i	i	i	i	i
Cc1nc2ccccc2c(-c2ccccc2)c1CC(=O)O	i	i	i	i	i
CC1=C(SCCC#N)S/C(=C2\SC(C)=C(SCCC#N)S2)S1	i	i	i	i	-5.25
Cc1ccc(-c2nc(CSc3nc4ccccc4c(=O)n3C)cs2)cc1	i	-7.02	i	i	i
O=C(Nc1cccc(C(F)(F)F)c1)N1CCC(c2nc(-c3ccc(F)cc3)no2)CC1	i	-9.33	i	i	i
COc1cc(NC(=O)c2sc(C)nc2C)c(OC)cc1NC(=O)c1ccccc1	i	i	i	i	i
Cc1ccc(-c2cc(C(=O)Nc3ccccn3)c3ccccc3n2)o1	i	i	i	i	-5.13
OCCN1C[C@H](O)[C@@H](O)[C@H](O)[C@H]1CO	i	i	i	i	-9.5
OC(CNC1CCCCC1)COCCOc1ccc(Br)cc1 (stereo unspecified)	i	i	i	i	-9.2
COc1cc(CNCc2cccs2)ccc1OCc1ccccc1	i	-7.09	i	i	i
SMILES	RGS4 inh	RGS4 pot	MrgX1 ag	MrgX1 PAM	MrgX1 antag
O=C(Nc1cccc(O)c1)c1cccc(NC(=O)c2cccs2)c1	i	i	i	i	i
CCOC(=O)C1=NNC(C(=O)c2ccc(Cl)cc2)C1c1ccccc1 (stereo unspecified)	i	i	i	i	i
COc1ccc(C2C(C(=O)c3ccco3)=C(O)C(=O)N2c2nnc(C)s2)cc1 (stereo unspecified)	i	i	i	i	i
N#Cc1ccc(S(=O)(=O)NCC(=O)OCC(=O)N2CCCC2=O)cc1	i	i	i	i	i
Oc1ccccc1-c1nc(NCC2CCCO2)c2ccccc2n1 (stereo unspecified)	i	-8.45	i	i	i
COc1ccccc1NC(=O)Cn1cc(C(=O)c2ccco2)c2ccccc21	i	i	i	i	i
CN1CCc2c(sc(NC(=O)c3ccc(S(=O)(=O)N4CCCCCC4)cc3)c2C(N)=O)C1	i	i	31.6	i	i
CSc1ccc(CCNC(=O)c2ccc(CS(=O)Cc3ccccc3Cl)o2)cc1 (stereo unspecified)	i	i	i	i	-6
Cc1cc(C)c(C#N)c(SCCN2CCOCC2)n1	i	i	i	i	i
COc1ccc(CCNC(=O)CC2SC(=NCCc3ccccc3)NC2=O)cc1OC (stereo unspecified)	i	i	i	i	i
COc1ccccc1C(=O)NCC(=O)NCC1(N2CCCCC2)CCCCC1	i	i	i	i	i
CC(=O)c1ccc(S(=O)(=O)Nc2ccc(C(=O)NCC(c3cccs3)N3CCOCC3)cc2)cc1 (stereo unspecified)	i	i	i	i	i
CC(=O)OCC1O[C@@H](O[C@@H]2C[C@H]3C(C)(C)[C@H](OC(C)=O)CC[C@]3(C)[C@H]3CC[C@]45C[C@]4(CC[C@H]5[C@@H](C)C[C@@H](O)[C@H](O)C(C)(C)O)[C@@]32C)[C@H](O)[C@@H](O)[C@@H]1O (stereo partly specified)	i	i	42.5	i	i
O=C(O)/C=C/c1ccc([N+](=O)[O-])o1	i	i	i	i	-5.2
CC1=CC(=C(C#N)C#N)c2ccccc2N1C	i	i	i	i	i
Cc1ccc(CN2C(=O)/C(=C\c3ccc(C(=O)NCc4cccnc4)cc3)Oc3ccccc32)cc1	i	i	i	i	-4.6
Cc1ccc(-n2c(SCC(=O)N/N=C/c3c(C)nn(-c4ccccc4)c3C)nc3ccccc3c2=O)cc1	i	i	i	i	-6.4
Cc1cc(NCc2ccccc2)nc(N2CCOCC2)n1	i	i	i	i	i
O=C(CSc1nnc(C2COc3ccccc3O2)o1)N1CCOCC1 (stereo unspecified)	i	i	i	i	i
Cc1ccc(-n2cccc2/C=C2/C(=N)N3C(=NC2=O)SN=C3S(C)(=O)=O)cc1Cl	nt	nt	i	i	i
CCN(CC)CCC(=O)NN	i	i	i	i	i
Cc1ccc(C(=O)NNC(=S)NC(=O)c2ccccc2)cc1	i	i	139	i	i
Cc1cc(N2CCCC2)ccc1/C=C1\NC(=S)N(C)C1=O	i	i	44	i	i
Cc1cc(C)nc(/N=C(\N)Nc2cccc([N+](=O)[O-])c2)n1	i	i	41	i	i
Cc1nnnn1/C(=C\c1ccccc1)C(=O)OCC(=O)NC(C)(C)C	i	i	i	i	i
Cc1nn(CC(=O)NCc2ccccc2)c(C)c1[N+](=O)[O-]	i	i	i	i	i
Cc1ccc([N+](=O)[O-])cc1S(=O)(=O)Nc1ccc(-c2ccc(N3CCCC3)nn2)cc1	i	i	i	16	i
